Measured values taken from ChEMBL document CHEMBL1136733, “Pyrrolopyrazinedione-based inhibitors of human hormone-sensitive lipase” (J Med Chem, 2003).

Columns and labels:
Hormone-sensitive lipase [1] = biological target: T1, Hormone-sensitive lipase (Homo sapiens, UniProt Q05469); assay: Inhibitory activity against Human Hormone-sensitive lipase (HSL) expressed in the baculovirus was determined by HSL [14 C] cholesteryl oleate assay
T1 sequence (Q05469 whole entry): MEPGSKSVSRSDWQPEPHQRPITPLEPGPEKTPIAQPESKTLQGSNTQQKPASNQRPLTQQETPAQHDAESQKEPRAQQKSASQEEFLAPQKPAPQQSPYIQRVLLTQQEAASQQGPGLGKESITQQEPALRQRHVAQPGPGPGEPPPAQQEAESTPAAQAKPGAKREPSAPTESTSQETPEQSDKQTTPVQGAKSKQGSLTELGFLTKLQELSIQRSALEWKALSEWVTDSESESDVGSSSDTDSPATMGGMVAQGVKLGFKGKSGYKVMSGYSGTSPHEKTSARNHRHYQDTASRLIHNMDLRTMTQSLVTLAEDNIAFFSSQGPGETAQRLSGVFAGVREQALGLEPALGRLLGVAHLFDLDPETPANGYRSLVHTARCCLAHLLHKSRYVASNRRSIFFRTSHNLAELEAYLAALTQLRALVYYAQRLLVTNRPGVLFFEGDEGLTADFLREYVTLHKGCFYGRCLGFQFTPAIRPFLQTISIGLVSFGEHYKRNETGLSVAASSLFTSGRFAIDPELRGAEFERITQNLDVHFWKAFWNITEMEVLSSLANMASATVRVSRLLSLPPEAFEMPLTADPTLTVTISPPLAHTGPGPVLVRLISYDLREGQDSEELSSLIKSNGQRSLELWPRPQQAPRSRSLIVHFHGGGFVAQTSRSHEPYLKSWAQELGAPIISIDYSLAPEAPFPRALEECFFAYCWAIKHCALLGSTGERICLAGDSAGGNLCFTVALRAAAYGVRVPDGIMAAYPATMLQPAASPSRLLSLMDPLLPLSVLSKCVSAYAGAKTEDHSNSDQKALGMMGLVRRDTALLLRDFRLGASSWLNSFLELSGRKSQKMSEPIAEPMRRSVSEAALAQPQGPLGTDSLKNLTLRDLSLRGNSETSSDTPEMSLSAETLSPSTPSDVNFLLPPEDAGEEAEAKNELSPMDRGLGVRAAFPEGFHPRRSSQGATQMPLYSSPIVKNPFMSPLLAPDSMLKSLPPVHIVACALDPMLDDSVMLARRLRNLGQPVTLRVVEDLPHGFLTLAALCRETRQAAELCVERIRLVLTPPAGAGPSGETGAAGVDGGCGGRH
Procedure, shortened: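 Recombinant human HSL from Sf9/baculovirus expression, Ni-NTA purified. Substrate was a [14C]cholesteryl oleate emulsion. IC50 derived from 8-point concentration curves run in triplicate.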

Hormone-sensitive lipase [2] = biological target: T1, Hormone-sensitive lipase; assay: Inhibitory activity against human hormone-sensitive lipase (HSL) expressed in the baculovirus was determined by p-nitrophenyl butyrate (PNPB) assay
Procedure, shortened: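 Recombinant human HSL (His-tagged, Sf9/baculovirus, Ni-NTA purified), 10 ng per reaction in 20 mM KPO4 pH 7.4, 1 mM EDTA, 0.1% Triton X-100, 5 mM p-nitrophenyl butyrate, 5% DMSO. Incubated 1 h at 27 °C, absorbance read at 400 nm. Full 8-point IC50 curves run in triplicate.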

IC50 (Hormone-sensitive lipase [1]): 260 nM | IC50 (Hormone-sensitive lipase [2]): 210 nM
SMILES: COC(=O)C1CC2(COCc3ccccc3)C(=O)N(CCCCc3ccccc3)CC(=O)N2C1c1ccco1 (configuration not stated)
